Test results as given in ChEMBL document CHEMBL1132296, “Anticonvulsant and sodium channel-blocking properties of novel 10,11-dihydro-5H-dibenz[b,f]azepine-5-carboxamide derivatives” (J Med Chem, 1999).

Assays:
Rattus norvegicus [1] = assay: Compound was tested intraperitoneally for anticonvulsant activity against MES-induced seizures in rat by MES test; type: functional; settings: ip
Outline: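 Intraperitoneal dosing to rats, MES given at t_max. Corneal electrodes after oxibuprocaine eye drops; abolition of hindleg tonic extensor component as endpoint. 5–8 rats/group; ED50 from logistic equation fit.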

Rattus norvegicus [2] = assay: Compound was tested intraperitoneally for anticonvulsant activity by rotarod test; type: functional; settings: ip
Outline: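 Rats trained to stay 3 min on a 5-cm rod rotating at 6 rpm. Next day, compound ip in DMSO (2 mL/kg), placed on rod 15 min later at 6 rpm. Deficit = failure to hold equilibrium 1 min in each of three trials. 5–8 rats/group; TD50 from logistic fit.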

Rattus norvegicus [3] = assay: t max for anticonvulsant activity was tested in rats intraperitoneally; type: functional, organism-based
Rattus norvegicus [4] = organism: Rattus norvegicus; assay: Compound was tested for anticonvulsant activity against MES-induced seizures in rat; set-up: concentration or dose not given beside the values
Rattus norvegicus [5] = assay: Compound was tested for anticonvulsant activity administered by gastric tube in rat by MES test; type: functional
Outline: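 Rats, oral by gastric tube, tested at t_max. Rats were pre-screened in a first MES session through corneal electrodes after oxibuprocaine eye drops, and only typical tonic–clonic convulsers were kept. Next day, compound or vehicle, then MES sessions 2 or 4 h and 6, 8 or 12 h post-dose. Endpoint was abolition of hindleg tonic extension. 5–8 rats/group; ED50 from logistic fit.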

Rattus norvegicus [6] = assay: Compound was tested for anticonvulsant activity administered by gastric tube in rat by rotarod test; type: functional
Rattus norvegicus [7] = organism: Rattus norvegicus; assay: Protective index value of the compound, given by gastric tube (TD50/ED50); type: functional, Stomach
Outline: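 Ratio TD50/ED50 from oral (gastric tube) rotarod and MES tests in rats at t_max. Both values come from logistic fits, 5–8 rats/group.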

Rattus norvegicus [8] = assay: Protective index value of the compound, given by intraperitoneally (TD50/ED50); type: functional
Outline: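 Ratio TD50/ED50 from intraperitoneal rotarod and MES tests in rats. Both values come from logistic fits, 5–8 rats/group.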

[9] = molecular target: T1, Sodium channel alpha subunits; brain (Types I, II, III) (Rattus norvegicus) (UniProt P04775+P04774+P08104); assay: Percent inhibition of 22Na+ uptake by voltage sensitive sodium channel of rat cortical synaptosomes at 100 uM; type: functional, subcellular
[10] = molecular target: T1, Sodium channel alpha subunits; brain (Types I, II, III) (Rattus norvegicus); assay: Percent inhibition of 22Na+ uptake by voltage sensitive sodium channel of rat cortical synaptosomes at 30 uM; type: functional, subcellular
[11] = molecular target: T1, Sodium channel alpha subunits; brain (Types I, II, III) (Rattus norvegicus); assay: Percent inhibition of 22Na+ uptake by voltage sensitive sodium channel of rat cortical synaptosomes at 300 uM; type: functional, subcellular
Rattus norvegicus [12] = assay: t max was for the anticonvulsant effect was tested in rats administered by gastric tube; t max; type: functional, organism-based; settings: Stomach
[13] = molecular target: Sodium channel alpha subunits; brain (Types I, II, III) (Rattus norvegicus, UniProt P04775+P04774+P08104); assay: Displacement of [3H]BTX from voltage-gated sodium channel of rat cortical synaptosomes; type: subcellular
[14] = molecular target: T1, Sodium channel alpha subunits; brain (Types I, II, III) (Rattus norvegicus); settings: 300 uM

T1 sequence (P04775 whole entry, looked up, other chains not shown): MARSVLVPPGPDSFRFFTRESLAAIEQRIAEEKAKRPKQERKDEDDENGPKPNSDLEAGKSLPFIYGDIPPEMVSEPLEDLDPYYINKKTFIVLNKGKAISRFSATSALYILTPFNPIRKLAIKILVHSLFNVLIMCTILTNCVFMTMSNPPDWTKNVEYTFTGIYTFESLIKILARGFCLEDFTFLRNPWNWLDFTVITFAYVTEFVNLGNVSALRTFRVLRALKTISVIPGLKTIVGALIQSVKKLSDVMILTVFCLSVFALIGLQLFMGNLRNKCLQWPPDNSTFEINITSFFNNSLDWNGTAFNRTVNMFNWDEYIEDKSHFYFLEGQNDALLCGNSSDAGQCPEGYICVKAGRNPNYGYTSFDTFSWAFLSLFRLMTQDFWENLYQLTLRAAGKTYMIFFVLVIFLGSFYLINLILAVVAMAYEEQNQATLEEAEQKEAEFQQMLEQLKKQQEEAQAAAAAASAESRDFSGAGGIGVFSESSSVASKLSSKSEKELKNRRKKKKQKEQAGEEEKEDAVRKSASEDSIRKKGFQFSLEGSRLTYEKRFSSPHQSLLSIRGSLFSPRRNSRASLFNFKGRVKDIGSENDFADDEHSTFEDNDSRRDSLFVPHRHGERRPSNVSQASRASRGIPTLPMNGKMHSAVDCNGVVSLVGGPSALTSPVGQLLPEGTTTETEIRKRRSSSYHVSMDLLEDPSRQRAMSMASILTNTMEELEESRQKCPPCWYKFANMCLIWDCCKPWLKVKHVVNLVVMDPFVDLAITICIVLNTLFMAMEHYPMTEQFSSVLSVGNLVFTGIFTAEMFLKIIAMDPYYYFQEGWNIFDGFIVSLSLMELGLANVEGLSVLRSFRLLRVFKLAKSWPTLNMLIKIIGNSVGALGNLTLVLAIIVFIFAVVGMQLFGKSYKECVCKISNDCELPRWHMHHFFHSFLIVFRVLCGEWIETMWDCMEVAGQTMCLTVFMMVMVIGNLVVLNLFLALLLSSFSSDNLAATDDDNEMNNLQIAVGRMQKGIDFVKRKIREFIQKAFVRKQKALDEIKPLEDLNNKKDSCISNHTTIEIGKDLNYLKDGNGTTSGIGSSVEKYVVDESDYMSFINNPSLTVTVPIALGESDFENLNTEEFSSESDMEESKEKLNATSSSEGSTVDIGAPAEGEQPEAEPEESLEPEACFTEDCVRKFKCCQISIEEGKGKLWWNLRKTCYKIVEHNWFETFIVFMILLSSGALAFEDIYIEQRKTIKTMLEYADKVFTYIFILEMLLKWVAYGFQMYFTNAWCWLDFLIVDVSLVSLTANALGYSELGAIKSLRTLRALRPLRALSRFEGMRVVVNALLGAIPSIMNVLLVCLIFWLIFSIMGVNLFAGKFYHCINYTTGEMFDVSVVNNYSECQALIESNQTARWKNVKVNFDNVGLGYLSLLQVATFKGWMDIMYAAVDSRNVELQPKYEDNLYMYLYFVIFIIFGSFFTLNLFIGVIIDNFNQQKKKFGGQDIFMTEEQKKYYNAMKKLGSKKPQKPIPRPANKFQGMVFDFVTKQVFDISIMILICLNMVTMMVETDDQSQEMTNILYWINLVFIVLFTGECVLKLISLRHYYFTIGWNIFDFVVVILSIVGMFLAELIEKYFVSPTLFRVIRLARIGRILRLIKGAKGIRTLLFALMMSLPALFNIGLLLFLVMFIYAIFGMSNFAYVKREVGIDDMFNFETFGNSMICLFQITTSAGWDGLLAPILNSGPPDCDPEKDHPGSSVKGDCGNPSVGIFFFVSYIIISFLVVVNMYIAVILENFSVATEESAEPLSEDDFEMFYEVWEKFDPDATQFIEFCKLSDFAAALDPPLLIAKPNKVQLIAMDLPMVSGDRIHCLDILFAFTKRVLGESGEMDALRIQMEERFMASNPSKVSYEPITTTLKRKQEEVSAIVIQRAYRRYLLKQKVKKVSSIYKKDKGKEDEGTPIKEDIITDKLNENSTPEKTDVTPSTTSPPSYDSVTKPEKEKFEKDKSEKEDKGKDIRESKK
T1 sequence (P08104 whole entry, looked up, other chains not shown): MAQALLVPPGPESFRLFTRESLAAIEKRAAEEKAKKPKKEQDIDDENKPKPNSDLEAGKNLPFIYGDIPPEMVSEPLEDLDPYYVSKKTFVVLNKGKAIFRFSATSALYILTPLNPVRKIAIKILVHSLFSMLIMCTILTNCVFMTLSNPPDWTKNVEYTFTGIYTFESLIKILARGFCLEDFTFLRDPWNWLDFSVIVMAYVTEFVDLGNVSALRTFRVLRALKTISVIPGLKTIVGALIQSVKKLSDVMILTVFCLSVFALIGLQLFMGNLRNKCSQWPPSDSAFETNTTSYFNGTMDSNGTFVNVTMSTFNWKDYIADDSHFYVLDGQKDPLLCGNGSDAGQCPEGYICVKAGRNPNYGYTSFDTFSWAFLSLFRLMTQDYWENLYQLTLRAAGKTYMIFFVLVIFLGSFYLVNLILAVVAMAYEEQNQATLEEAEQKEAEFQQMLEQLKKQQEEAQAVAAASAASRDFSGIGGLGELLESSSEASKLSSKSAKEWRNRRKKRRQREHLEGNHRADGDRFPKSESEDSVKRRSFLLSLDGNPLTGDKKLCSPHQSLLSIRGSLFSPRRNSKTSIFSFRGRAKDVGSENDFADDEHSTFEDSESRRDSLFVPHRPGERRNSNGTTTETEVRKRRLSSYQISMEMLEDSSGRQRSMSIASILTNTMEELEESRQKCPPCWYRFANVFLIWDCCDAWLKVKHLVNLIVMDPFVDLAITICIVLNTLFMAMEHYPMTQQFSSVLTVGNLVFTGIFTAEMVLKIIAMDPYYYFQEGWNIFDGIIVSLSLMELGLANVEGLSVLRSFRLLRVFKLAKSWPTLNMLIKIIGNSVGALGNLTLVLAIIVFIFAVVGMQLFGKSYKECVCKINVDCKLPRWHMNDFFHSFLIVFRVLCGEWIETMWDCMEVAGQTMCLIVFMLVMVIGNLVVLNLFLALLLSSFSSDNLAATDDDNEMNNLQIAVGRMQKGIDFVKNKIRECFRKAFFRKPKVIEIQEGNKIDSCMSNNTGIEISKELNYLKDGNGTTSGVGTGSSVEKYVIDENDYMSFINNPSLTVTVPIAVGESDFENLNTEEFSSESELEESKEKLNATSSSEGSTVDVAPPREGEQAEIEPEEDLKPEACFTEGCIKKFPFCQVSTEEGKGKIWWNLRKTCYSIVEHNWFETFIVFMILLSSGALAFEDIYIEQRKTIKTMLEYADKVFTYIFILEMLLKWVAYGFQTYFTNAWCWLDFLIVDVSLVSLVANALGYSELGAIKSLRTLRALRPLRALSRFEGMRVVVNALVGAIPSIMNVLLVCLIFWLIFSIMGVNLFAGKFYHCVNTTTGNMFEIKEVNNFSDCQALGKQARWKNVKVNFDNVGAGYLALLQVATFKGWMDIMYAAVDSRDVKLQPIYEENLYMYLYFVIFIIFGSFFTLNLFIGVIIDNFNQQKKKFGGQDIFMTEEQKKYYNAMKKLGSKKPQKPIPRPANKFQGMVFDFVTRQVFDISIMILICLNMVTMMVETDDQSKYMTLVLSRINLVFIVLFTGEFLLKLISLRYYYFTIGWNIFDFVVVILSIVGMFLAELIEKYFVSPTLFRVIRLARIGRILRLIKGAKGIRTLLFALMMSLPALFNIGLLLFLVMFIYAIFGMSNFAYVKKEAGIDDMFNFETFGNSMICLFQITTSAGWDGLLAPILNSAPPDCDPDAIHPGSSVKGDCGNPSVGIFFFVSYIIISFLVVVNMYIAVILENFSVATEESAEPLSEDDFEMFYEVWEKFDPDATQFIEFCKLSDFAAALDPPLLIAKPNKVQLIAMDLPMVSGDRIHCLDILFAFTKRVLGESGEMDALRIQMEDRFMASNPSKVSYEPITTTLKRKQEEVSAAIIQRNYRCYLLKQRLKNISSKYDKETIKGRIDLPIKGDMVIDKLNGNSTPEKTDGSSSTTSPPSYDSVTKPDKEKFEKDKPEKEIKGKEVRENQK

NC(=O)N1c2ccccc2CC(O)c2ccccc21 (centres undefined) [LICARBAZEPINE]
ED50 (Rattus norvegicus [1]): 14.6 mg/kg
TD50 (Rattus norvegicus [2]): 89.3 mg/kg
Tmax (Rattus norvegicus [3]): 15 min

NC(=O)N1c2ccccc2CC(OC(=O)CBr)c2ccccc21 (centres undefined)
Protection (Rattus norvegicus [4]): 15.1%

NC(=O)N1c2ccccc2C[C@@H](O)c2ccccc21
ED50 (Rattus norvegicus [1]): 17.9 mg/kg
TD50 (Rattus norvegicus [2]): 97.4 mg/kg
Tmax (Rattus norvegicus [3]): 30 min

CCCC(CCC)C(=O)OC1Cc2ccccc2N(C(N)=O)c2ccccc21 (centres undefined)
Protection (Rattus norvegicus [4]): 0.2%

CC(C)(C)C(=O)OC1Cc2ccccc2N(C(N)=O)c2ccccc21 (centres undefined)
Protection (Rattus norvegicus [4]): 6.5%

CC(=O)Oc1ccccc1C(=O)OC1Cc2ccccc2N(C(N)=O)c2ccccc21 (centres undefined)
Protection (Rattus norvegicus [4]): 10.2%

NC(=O)N1c2ccccc2CC(OC(=O)Cc2ccc([N+](=O)[O-])cc2)c2ccccc21 (centres undefined)
Protection (Rattus norvegicus [4]): 13.8%

CC(=O)OC1Cc2ccccc2N(C(N)=O)c2ccccc21 (centres undefined)
ED50 (Rattus norvegicus [1]): 13.1 mg/kg
ED50 (Rattus norvegicus [5]): 13.5 mg/kg
TD50 (Rattus norvegicus [6]): 428 mg/kg
TD50 (Rattus norvegicus [2]): 130 mg/kg
Protective index (Rattus norvegicus [7]): 31.7
Protective index (Rattus norvegicus [8]): 9.9
inhibition [9]: 61.8%
inhibition [10]: 42.2%
inhibition [11]: 82.1%
Tmax (Rattus norvegicus [12]): 120 min
IC50 [13]: 141 µM
Tmax (Rattus norvegicus [3]): 5 min
Protection (Rattus norvegicus [4]): 54.4%

NC(=O)N1c2ccccc2CC(OC(=O)c2ccccc2)c2ccccc21 (centres undefined)
Protection (Rattus norvegicus [4]): 17.2%

NC(=O)N1c2ccccc2C=Cc2ccccc21 [CARBAMAZEPINE]
ED50 (Rattus norvegicus [1]): 3.4 mg/kg
ED50 (Rattus norvegicus [5]): 5.4 mg/kg
TD50 (Rattus norvegicus [6]): 251 mg/kg
TD50 (Rattus norvegicus [2]): 27.4 mg/kg
inhibition [9]: 44.3%
inhibition [10]: 22.6%
inhibition [11]: 64.8%
Tmax (Rattus norvegicus [12]): 120 min
IC50 [13]: 210 µM
Tmax (Rattus norvegicus [3]): 15 min

CCOC(=O)OC1Cc2ccccc2N(C(N)=O)c2ccccc21 (centres undefined)
Protection (Rattus norvegicus [4]): 18.3%

CCCCCCCCCCCCCCCCCC(=O)OC1Cc2ccccc2N(C(N)=O)c2ccccc21 (centres undefined)
Protection (Rattus norvegicus [4]): 0.8%

CCC(=O)OC1Cc2ccccc2N(C(N)=O)c2ccccc21 (centres undefined)
Protection (Rattus norvegicus [4]): 40.6%

NC(=O)N1c2ccccc2CC(OC=O)c2ccccc21 (centres undefined)
Protection (Rattus norvegicus [4]): 32.1%

CCCC(CC)C(=O)OC1Cc2ccccc2N(C(N)=O)c2ccccc21 (centres undefined)
Protection (Rattus norvegicus [4]): -12.8%

NC(=O)N1c2ccccc2C[C@H](O)c2ccccc21 [ESLICARBAZEPINE]
ED50 (Rattus norvegicus [1]): 17.1 mg/kg
TD50 (Rattus norvegicus [2]): 96.6 mg/kg
Tmax (Rattus norvegicus [3]): 30 min

NC(=O)N1c2ccccc2CC(=O)c2ccccc21 [OXCARBAZEPINE]
ED50 (Rattus norvegicus [1]): 6.1 mg/kg
ED50 (Rattus norvegicus [5]): 10 mg/kg
TD50 (Rattus norvegicus [6]): > 1000 mg/kg
TD50 (Rattus norvegicus [2]): 40.1 mg/kg
inhibition [9]: 50.2%
inhibition [10]: 31.2%
Tmax (Rattus norvegicus [12]): 120 min
IC50 [13]: 161 µM
Tmax (Rattus norvegicus [3]): 5 min
inhibition [14]: 76.2%

CC(=O)O[C@@H]1Cc2ccccc2N(C(N)=O)c2ccccc21
ED50 (Rattus norvegicus [1]): 18 mg/kg
ED50 (Rattus norvegicus [5]): 10.9 mg/kg
TD50 (Rattus norvegicus [6]): > 1000 mg/kg
TD50 (Rattus norvegicus [2]): 135 mg/kg
Protective index (Rattus norvegicus [7]): >91.7
Protective index (Rattus norvegicus [8]): 7.5
inhibition [9]: 57.7%
inhibition [10]: 17.9%
inhibition [11]: 73.2%
Tmax (Rattus norvegicus [12]): 480 min
IC50 [13]: 113 µM
Tmax (Rattus norvegicus [3]): 60 min
Protection (Rattus norvegicus [4]): 5.9%

CCCC(=O)OC1Cc2ccccc2N(C(N)=O)c2ccccc21 (centres undefined)
Protection (Rattus norvegicus [4]): 34.2%

CC(Cl)C(=O)OC1Cc2ccccc2N(C(N)=O)c2ccccc21 (centres undefined)
Protection (Rattus norvegicus [4]): 3.9%

NC(=O)N1c2ccccc2CC(OC(=O)CCl)c2ccccc21 (centres undefined)
Protection (Rattus norvegicus [4]): 0.5%

CC(=O)O[C@H]1Cc2ccccc2N(C(N)=O)c2ccccc21 [ESLICARBAZEPINE ACETATE]
ED50 (Rattus norvegicus [1]): 6.3 mg/kg
ED50 (Rattus norvegicus [5]): 4.7 mg/kg
TD50 (Rattus norvegicus [6]): 359 mg/kg
TD50 (Rattus norvegicus [2]): 78.6 mg/kg
Protective index (Rattus norvegicus [7]): 76.3
Protective index (Rattus norvegicus [8]): 12.5
inhibition [9]: 73.4%
inhibition [10]: 52.6%
inhibition [11]: 95.6%
Tmax (Rattus norvegicus [12]): 120 min
IC50 [13]: 138 µM
Tmax (Rattus norvegicus [3]): 15 min
Protection (Rattus norvegicus [4]): 100%

COc1ccc(CC(=O)OC2Cc3ccccc3N(C(N)=O)c3ccccc32)cc1 (centres undefined)
Protection (Rattus norvegicus [4]): 8.1%

NC(=O)N1c2ccccc2CC(OC(=O)c2cccnc2)c2ccccc21 (centres undefined)
Protection (Rattus norvegicus [4]): 32.8%
